Data as given in ChEMBL document CHEMBL5724801, “EUbOPEN Chemogenomics Library - Multiplex” (2024).
Where “and” joins values, the source holds several entries; their conditions need not be identical. Identical values can stand only once.

Tested on: U2OS
Test: Multiplex assay against U2OS
Format: toxicity, cell-based
Details: human
Outline: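 At seeding, live cells were stained with Hoechst33342, BioTracker Green Microtubule Cytoskeleton Dye, MitoTracker Red and Annexin V Alexa Fluor 680. After compound addition they were imaged on a CQ1 microscope at 37°C and 5% CO2, and CellPathfinder machine-learning gating sorted them into Hoechst high-intensity objects or normal cells, with normal cells further split into healthy, pyknosed or fragmented nuclei and pyknosed cells into mitotic or apoptotic. Tubulin, mitochondrial-mass and membrane-permeability phenotypes are given as per cents of cells with healthy nuclei.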

[1] = 12 h, 1 µM, compound concentration 1 uM
[2] = 12 h, 10 µM, compound concentration 10 uM
[3] = 24 h, 1 µM, compound concentration 1 uM
[4] = 24 h, 10 µM, compound concentration 10 uM
[5] = 48 h, 1 µM, compound concentration 1 uM
[6] = 48 h, 10 µM, compound concentration 10 uM

## Cl.Clc1cc2cc(c1)-c1cnn3ccc(nc13)NCCOCCO2
[1]
  Population Fragmented Nuclei (%): 3.05% and 2.1%
  Population Healthy Nuclei (%): 88.09% and 86.01%
  Population Hoechst High Intensity Objects (%): 0%
  Population Membrane Permeable-Phenotype (%): 0.94% and 0.81%
  Population Mitochondria Different-Phenotype (%): 0% and 8.94%
  Population Mitotic Cells (%): 56.25% and 94.12%
  Population Normal (%): 100%
  Population Pyknosed Nuclei (%): 8.86% and 11.89%
  Population Tubulin-Different-Phenotype (%): 0.94% and 0%
  Total Cell Count: 361 and 143
[2]
  Population Apoptotic (%): 35.21% and 35.71%
  Population Fragmented Nuclei (%): 3.56% and 1.13%
  Population Healthy Nuclei (%): 82.38% and 83.05%
  Population Hoechst High Intensity Objects (%): 0%
  Population Membrane Permeable-Phenotype (%): 0.96% and 3.4%
  Population Mitotic Cells (%): 64.79% and 64.29%
  Population Normal (%): 100%
  Population Pyknosed Nuclei (%): 14.06% and 15.82%
  Population Tubulin-Different-Phenotype (%): 2.16% and 1.36%
  Total Cell Count: 505 and 177
[3]
  Population Apoptotic (%): 43.75% and 57.89%
  Population Fragmented Nuclei (%): 2.2% and 1.09%
  Population Healthy Nuclei (%): 88.2% and 88.52%
  Population Hoechst High Intensity Objects (%): 0%
  Population Membrane Permeable-Phenotype (%): 0.68% and 3.09%
  Population Mitochondria Different-Phenotype (%): 0% and 5.56%
  Population Mitotic Cells (%): 56.25% and 42.11%
  Population Normal (%): 100%
  Population Pyknosed Nuclei (%): 9.6% and 10.38%
  Population Tubulin-Different-Phenotype (%): 0.45% and 0%
  Total Cell Count: 500 and 183
[4]
  Population Apoptotic (%): 55.41% and 45%
  Population Fragmented Nuclei (%): 1.48% and 2.62%
  Population Healthy Nuclei (%): 86.37% and 79.91%
  Population Hoechst High Intensity Objects (%): 0.16% and 0%
  Population Membrane Permeable-Phenotype (%): 0.19% and 2.73%
  Population Mitochondria Different-Phenotype (%): 0% and 4.37%
  Population Mitotic Cells (%): 44.59% and 55%
  Population Normal (%): 99.84% and 100%
  Population Pyknosed Nuclei (%): 12.15% and 17.47%
  Population Tubulin-Different-Phenotype (%): 1.33% and 2.73%
  Total Cell Count: 610 and 229
[5]
  Population Apoptotic (%): 47.73% and 42.42%
  Population Fragmented Nuclei (%): 3.1% and 2.92%
  Population Healthy Nuclei (%): 87.5% and 86.36%
  Population Hoechst High Intensity Objects (%): 0%
  Population Membrane Permeable-Phenotype (%): 0.98% and 3.01%
  Population Mitochondria Different-Phenotype (%): 0% and 3.01%
  Population Mitotic Cells (%): 52.27% and 57.58%
  Population Normal (%): 100%
  Population Pyknosed Nuclei (%): 9.4% and 10.71%
  Population Tubulin-Different-Phenotype (%): 0.85% and 1.5%
[6]
  Population Apoptotic (%): 53.64% and 54.72%
  Population Fragmented Nuclei (%): 3.97% and 2.37%
  Population Healthy Nuclei (%): 81.76% and 83.68%
  Population Hoechst High Intensity Objects (%): 0.19% and 0%
  Population Membrane Permeable-Phenotype (%): 1.39% and 4.4%
  Population Mitochondria Different-Phenotype (%): 0.46% and 3.77%
  Population Mitotic Cells (%): 46.36% and 45.28%
  Population Normal (%): 99.81% and 100%
  Population Pyknosed Nuclei (%): 14.27% and 13.95%
  Population Tubulin-Different-Phenotype (%): 2.43% and 3.46%
  Total Cell Count: 1060 and 380

## Cl.Clc1ccc2nsnc2c1NC1=NCCN1 [TIZANIDINE HYDROCHLORIDE]
[1]
  Population Apoptotic (%): 82% and 85%
  Population Fragmented Nuclei (%): 20% and 10%
  Population Healthy Nuclei (%): 73% and 78%
  Population Hoechst High Intensity Objects (%): 2% and 1%
  Population Membrane Permeable-Phenotype (%): 6% and 3%
  Population Mitochondria Different-Phenotype (%): 1% and 2%
  Population Mitotic Cells (%): 17% and 14%
  Population Normal (%): 97% and 98%
  Population Pyknosed Nuclei (%): 5% and 10%
  Population Tubulin-Different-Phenotype (%): 2% and 3%
  Total Cell Count: 306 and 140
[2]
  Population Apoptotic (%): 77% and 90%
  Population Fragmented Nuclei (%): 31% and 22%
  Population Healthy Nuclei (%): 61% and 66%
  Population Hoechst High Intensity Objects (%): 2%
  Population Membrane Permeable-Phenotype (%): 7% and 14%
  Population Mitochondria Different-Phenotype (%): 2% and 7%
  Population Mitotic Cells (%): 22% and 10%
  Population Normal (%): 97%
  Population Pyknosed Nuclei (%): 6% and 10%
  Total Cell Count: 280 and 98
[3]
  Population Apoptotic (%): 90% and 89%
  Population Fragmented Nuclei (%): 19% and 15%
  Population Healthy Nuclei (%): 72% and 73%
  Population Hoechst High Intensity Objects (%): 0% and 4%
  Population Membrane Permeable-Phenotype (%): 4% and 7%
  Population Mitochondria Different-Phenotype (%): 2% and 4%
  Population Mitotic Cells (%): 9% and 10%
  Population Normal (%): 99% and 95%
  Population Pyknosed Nuclei (%): 8% and 11%
  Population Tubulin-Different-Phenotype (%): 5% and 6%
  Total Cell Count: 381 and 172
[4]
  Population Apoptotic (%): 65% and 86%
  Population Fragmented Nuclei (%): 29% and 25%
  Population Healthy Nuclei (%): 62% and 61%
  Population Hoechst High Intensity Objects (%): 2%
  Population Membrane Permeable-Phenotype (%): 4% and 12%
  Population Mitochondria Different-Phenotype (%): 1% and 7%
  Population Mitotic Cells (%): 34% and 13%
  Population Normal (%): 97%
  Population Pyknosed Nuclei (%): 8% and 13%
  Population Tubulin-Different-Phenotype (%): 1% and 11%
  Total Cell Count: 327 and 118
[5]
  Population Apoptotic (%): 86% and 90%
  Population Fragmented Nuclei (%): 11% and 17%
  Population Healthy Nuclei (%): 80% and 74%
  Population Hoechst High Intensity Objects (%): 1% and 3%
  Population Membrane Permeable-Phenotype (%): 2% and 5%
  Population Mitochondria Different-Phenotype (%): 1% and 2%
  Population Mitotic Cells (%): 13% and 9%
  Population Normal (%): 98% and 96%
  Population Pyknosed Nuclei (%): 7% and 8%
  Population Tubulin-Different-Phenotype (%): 2% and 3%
  Total Cell Count: 512 and 260
[6]
  Population Apoptotic (%): 93% and 76%
  Population Fragmented Nuclei (%): 18% and 22%
  Population Healthy Nuclei (%): 75% and 65%
  Population Hoechst High Intensity Objects (%): 2% and 4%
  Population Membrane Permeable-Phenotype (%): 5% and 15%
  Population Mitochondria Different-Phenotype (%): 1% and 5%
  Population Normal (%): 97% and 95%
  Population Pyknosed Nuclei (%): 6% and 11%
  Population Tubulin-Different-Phenotype (%): 3% and 7%
